High-throughput results: PubChem, The Scripps Research Institute Molecular Screening Center
OX1R antag-1 = blocks the human orexin 1 receptor. AID 434989. CHO/OX1R cells, Fluo-8 calcium fluorescence, orexin A. 330,000 compounds, 0.43% hits. O43613. inhibition, % at 5 µM;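 active = inhibition above its plate's threshold, mean inhibition of all tested compounds on the plate plus 3 SD, cut at about 37% in these data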;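 also: 0% = orexin A challenge wells and 100% = SB-334867-A antagonist wells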
Target sequence (O43613 whole entry, looked up): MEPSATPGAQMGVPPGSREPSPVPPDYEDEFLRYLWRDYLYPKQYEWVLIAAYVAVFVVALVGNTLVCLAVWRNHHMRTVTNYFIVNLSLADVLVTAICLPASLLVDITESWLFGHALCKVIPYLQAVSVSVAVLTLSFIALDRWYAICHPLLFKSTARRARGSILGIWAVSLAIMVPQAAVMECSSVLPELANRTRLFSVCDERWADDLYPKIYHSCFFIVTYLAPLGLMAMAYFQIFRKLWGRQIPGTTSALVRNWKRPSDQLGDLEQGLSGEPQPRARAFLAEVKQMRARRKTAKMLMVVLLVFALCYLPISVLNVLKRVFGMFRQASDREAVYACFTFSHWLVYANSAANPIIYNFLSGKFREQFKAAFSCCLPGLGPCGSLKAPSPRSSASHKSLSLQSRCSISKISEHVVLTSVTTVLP
M1 PAM parental = nonselective activator or artifact in parental CHO-K1 calcium assay | ATP EC20, Fluo-8 calcium fluorescence; 0% at ATP EC20, 100% at ATP max | AID 602247 | activation, % at 3 µM | 360,000 compounds, 0.02% hits;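 active = activation above the run cutoff, the mean activation of all test compounds plus 3 SD, cut at about 40% in these data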;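 also: peak over basal fluorescence ratio in a 140 s read after ATP addition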
CHO-K1 Ca antag = M1 antagonist counterscreen hit in parental CHO-K1 cells | ATP-induced calcium, Fluo-8 fluorescence | 360,000 compounds, 0.6% hits | inhibition, % at 3 µM;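 active = inhibition above a per-plate cutoff, the plate's mean sample inhibition plus 3 SD, cut at about 24% in these data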;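 also: 0% = DMSO plus EC80 ATP and 100% = DMSO alone without ATP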
CHO parental Ca = counter-screen for OX1R antagonists: effect in parental CHO cells. parental CHO-K1, ATP-induced calcium, Fluo-8 fluorescence. 330,000 compounds, 0.63% hits. inhibition, % at 5.6 µM;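 active = inhibition above that plate's mean sample inhibition plus 3 SD, cut at about 26% in these data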;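 also: 0% = ATP-challenged DMSO wells and 100% = DMSO wells without ATP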
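Assay system: parental CHO cells; Read-out basis: percent inhibition of ATP-evoked calcium rise, normalized to controls; Benchmarks: ATP and no-ATP DMSO wells; Compound dosing: single nominal dose of 5.6 µM per compound; Signal: Fluo-8 calcium dye fluorescence; Also added: ATP as calcium-mobilizing challenge; Repeats: singlicate.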
M1 ag parental = counter-screen for M1 agonists: effect in parental CHO-K1 cells; Fluo-8 calcium fluorescence; scaled to maximal ATP response, vehicle zero; activation, % at 3 µM; 360,000 compounds, 0.48% hits; AID 602248; in the data active = activation above about 15%;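 also: untransfected CHO-K1 host cells lacking M1 receptor as counterscreen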
OX1R antag-2 = blocks the human orexin 1 receptor; O43613; OX1R-expressing cells, FRET antagonist read-out; inhibition, % at 6.6 µM; 330,000 compounds, 1.8% hits; AID 485270; in the data active = inhibition mostly above about 38%, no sharp cut-off; inactive = mostly below about 40%;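 also: 0% = agonist challenge alone and 100% = reference antagonist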
OX1R Ca confirm = confirmation of human orexin 1 receptor antagonists; shares compounds with OX1R antag-1; CHO/OX1R cells, orexin A calcium Fluo-8 fluorescence; 1,100 compounds, 38% hits; inhibition, % at 5 µM; in the data active = inhibition above about 29%;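 also: 0% = agonist challenge alone and 100% = reference antagonist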
CHO Ca counter = signal in parental CHO cells, OX1R antagonist counter-screen | shares compounds with OX1R antag-1 | parental CHO-K1, ATP-induced calcium, Fluo-8 fluorescence | inhibition, % at 5.6 µM | 1,100 compounds, 9.3% hits;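 active = inhibition above a per-plate limit, the mean inhibition of that plate's test compounds plus 3 SD, cut at about 25% in these data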;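 also: 0% = ATP challenge with DMSO and 100% = DMSO without ATP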
* = called active by the depositor. This is a sample that favours compounds with a hit; in the whole collection about 2.9% have one here.

How did CCC(=O)c1ccc(OC(=O)c2ccc(Br)o2)cc1 do in these assays?
OX1R antag-1: 40; M1 PAM parental: 0; CHO-K1 Ca antag: 0; CHO parental Ca: 25; M1 ag parental: 43*; OX1R antag-2: -10; OX1R Ca confirm: 38*; CHO Ca counter: 39*

How did CCCCCCCn1c2c(c(=N)c3ccccc31)CCC2 do in these assays?
OX1R antag-1: 30; M1 PAM parental: 9; CHO-K1 Ca antag: 9; CHO parental Ca: 22; M1 ag parental: 1; OX1R antag-2: 4; OX1R Ca confirm: 14; CHO Ca counter: 38*

Results for O=C1CSC(c2cccc([N+](=O)[O-])c2)N1c1ccc(O)cc1 (stereo not drawn) ?
OX1R antag-1: -13; M1 PAM parental: 16; CHO-K1 Ca antag: -8; CHO parental Ca: -9; M1 ag parental: 1; OX1R antag-2: 13

Results for O=C(CSc1ccc(S(=O)(=O)N2CCOCC2)cn1)Nc1ccc(F)c(F)c1 ?
OX1R antag-1: 35; M1 PAM parental: -19; CHO-K1 Ca antag: 10; CHO parental Ca: -4; M1 ag parental: 10; OX1R antag-2: 21; OX1R Ca confirm: 22; CHO Ca counter: 18

How did CCOC(=O)c1ccc(N=C2SC(C(=O)Nc3ccc(C(=O)O)cc3)CC(=O)N2Cc2cccs2)cc1 (stereo not drawn) do in these assays?
OX1R antag-1: 35; M1 PAM parental: 13; CHO-K1 Ca antag: 0; CHO parental Ca: 25; M1 ag parental: 0; OX1R antag-2: 27; OX1R Ca confirm: 18; CHO Ca counter: 7

How did Cc1noc(C)c1C(=O)OCC(=O)c1ccc[nH]1 do in these assays?
OX1R antag-1: -16; M1 PAM parental: 14; CHO-K1 Ca antag: -10; CHO parental Ca: -2; M1 ag parental: 0; OX1R antag-2: 12

How did CC(C)(C)NC(=O)c1ccccc1NC(=O)C1CC(=O)N(C2CCCCC2)C1 (stereo not drawn) do in these assays?
OX1R antag-1: -8; M1 PAM parental: 16; CHO-K1 Ca antag: -10; CHO parental Ca: -18; M1 ag parental: 0; OX1R antag-2: 5

What do the screens show for `Cc1ccc(NC(=O)COc2ccccc2C=O)cc1Cl`?
OX1R antag-1: -7; M1 PAM parental: -4; CHO-K1 Ca antag: 7; CHO parental Ca: -3; M1 ag parental: 0; OX1R antag-2: 24

Results for Cc1ccc(N2C(=O)c3cccc4c(C(=O)O)ccc(c34)C2=O)cc1 ?
OX1R antag-1: 2; CHO parental Ca: -3; OX1R antag-2: 34

Results for COc1ccc(/C=c2\sc3nc(-c4ccccc4OC)nn3c2=O)c(OC)c1 ?
OX1R antag-1: 43*; M1 PAM parental: 0; CHO-K1 Ca antag: 0; CHO parental Ca: -2; M1 ag parental: 0; OX1R antag-2: 16; OX1R Ca confirm: 90*; CHO Ca counter: 18

What do the screens show for `CCN(CC(=O)Nc1cc(S(=O)(=O)N2CCOCC2)ccc1Cl)Cc1ccccc1`?
OX1R antag-1: 55*; M1 PAM parental: 5; CHO-K1 Ca antag: -14; CHO parental Ca: -20; M1 ag parental: 8; OX1R antag-2: 20; OX1R Ca confirm: 14; CHO Ca counter: 4

Results for NNC(=O)c1cc(-c2cccs2)nc2ccccc12 ?
OX1R antag-1: -12; M1 PAM parental: 3; CHO-K1 Ca antag: -7; CHO parental Ca: -12; M1 ag parental: 1; OX1R antag-2: 4

What do the screens show for `CC(C)c1ccc(CC(=O)N2CCC2(C)C(=O)NS(=O)(=O)c2cccc(C#N)c2)cc1` (stereo not drawn)?
M1 PAM parental: 22; CHO-K1 Ca antag: -12; M1 ag parental: 1

How did CCc1ccc(NC(=O)[C@@H](NC(=O)[C@@H]2Cc3ccccc3CN2)C(C)CC)cc1 (stereo partly drawn) do in these assays?
OX1R antag-1: 77*; M1 PAM parental: -2; CHO-K1 Ca antag: -7; CHO parental Ca: -9; M1 ag parental: 0; OX1R antag-2: 0; OX1R Ca confirm: -12; CHO Ca counter: -14

What do the screens show for `COC(=O)c1cn(NC(=O)Cc2ccc(Cl)cc2)c(=O)c2ccccc12`?
OX1R antag-1: -26; M1 PAM parental: -5; CHO-K1 Ca antag: -3; CHO parental Ca: -13; M1 ag parental: 2; OX1R antag-2: 22

What do the screens show for `Cc1noc(C)c1C(=O)OCC(=O)c1cc(C)n(Cc2ccccc2Cl)c1C`?
OX1R antag-1: 49*; M1 PAM parental: 9; CHO-K1 Ca antag: -5; CHO parental Ca: 23; M1 ag parental: 1; OX1R antag-2: 24; OX1R Ca confirm: 9; CHO Ca counter: 13

How did COc1ccc2c(c1)CC(N1CCN(C)CC1)c1cc(OC)ccc1S2 (stereo not drawn) do in these assays?
OX1R antag-1: 45*; M1 PAM parental: 0; CHO-K1 Ca antag: -3; CHO parental Ca: 19; M1 ag parental: 2; OX1R antag-2: 16; OX1R Ca confirm: 21; CHO Ca counter: 11

Results for COc1ccccc1CNC(=O)c1cc(-c2ccccc2)n(Cc2cc(C)no2)n1 ?
OX1R antag-1: -32; M1 PAM parental: 4; CHO-K1 Ca antag: -8; CHO parental Ca: -20; M1 ag parental: -1; OX1R antag-2: 29

Results for c1ccc(Cn2nnnc2C(c2cccs2)N2CCCCCC2)cc1 (stereo not drawn) ?
OX1R antag-1: 38; M1 PAM parental: 4; CHO-K1 Ca antag: -13; CHO parental Ca: 4; M1 ag parental: 0; OX1R antag-2: 9; OX1R Ca confirm: -15; CHO Ca counter: -13

Results for O=S(=O)(Cc1ccccc1)NCCc1cccc(Cl)c1 ?
M1 PAM parental: 1; CHO-K1 Ca antag: 12; M1 ag parental: 0

Results for Cc1ccccc1NS(=O)(=O)c1cc(C(=O)NCCSC2CCCCC2)ccc1C ?
OX1R antag-1: 60*; M1 PAM parental: 3; CHO-K1 Ca antag: -22; CHO parental Ca: -6; M1 ag parental: 3; OX1R antag-2: 21; OX1R Ca confirm: 4; CHO Ca counter: -12

How did O=C(N/N=C/c1ccc2cccc(OCc3ccccc3)c2n1)c1ccc(Br)cc1 do in these assays?
OX1R antag-1: -14; M1 PAM parental: -13; CHO-K1 Ca antag: 0; CHO parental Ca: -24; M1 ag parental: 2; OX1R antag-2: 12

How did COc1cc(C2NC(=O)NC(C)=C2C(=O)OCc2ccccc2)ccc1O (stereo not drawn) do in these assays?
OX1R antag-1: 5; M1 PAM parental: -5; CHO-K1 Ca antag: -5; CHO parental Ca: -5; M1 ag parental: 0; OX1R antag-2: 18
